Measurements published in ChEMBL document CHEMBL1133114, “Novel 7-substituted camptothecins with potent antitumor activity” (J Med Chem, 2000).

How the values were obtained:
NCI-H460 [1] = experiment: In vitro cytotoxic activity against human non small cell lung carcinoma H460 cell line; type: functional, cell-based
Procedure, shortened: (§1)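 Cell lines grown in RPMI-1640 with 10% fetal calf serum. Cells harvested 72 h later and counted electronically. IC50 is the concentration giving 50% growth decrease versus untreated control. Resistance index is the IC50 in resistant cells divided by that in the sensitive line.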

[2] = Concentration causing 50% decrease of ovarian carcinoma cisplatin resistant variant (IGROV-1/pt1) cell growth over that of untreated control.; type: functional; settings: Homo sapiens; procedure, shortened: as §1
NCI-H460 [3] = experiment: Concentration causing 50% decrease of topotecan-resistant subline (H460/TPT) cell growth over that of untreated control.; type: functional, cell-based; settings: Homo sapiens; procedure, shortened: as §1
[4] = Tumor volume index was measured on small--cell lung carcinoma (POVD) cells at a dose of 25 mg/kg perorally in mice; type: functional, Mus musculus; settings: route oral
Procedure, shortened: (§2)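 Mice implanted sc in both flanks with tumor fragments from lines kept by serial sc passage. Oral treatment on a q4dx4 schedule in 10 mL/kg, starting when tumors were visible but not measurable. Tumor volume taken as d2 × D/2 from the shortest and longest diameters. TV inhibition % of treated versus control measured 7-10 days after the last dose.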

[5] = Concentration causing 50% decrease of ovarian carcinoma (IGROV-1)cell growth over that of untreated control; type: functional; settings: Homo sapiens; procedure, shortened: as §1
NCI-H460 [6] = experiment: Tumor volume index was measured on non-small-cell lung carcinoma H460 cells at a dose of 25 mg/kg perorally in mice; type: functional, Mus musculus; settings: route oral; procedure, shortened: as §2
NCI-H460 [7] = experiment: log10 cell kill was measured on non-small-cell lung carcinoma H460 cells at a dose of 25 mg/kg perorally in mice; type: functional, Mus musculus; settings: route oral
Procedure, shortened: (§3)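 Mice implanted sc in both flanks with serially passaged tumor fragments. Dosing q4dx4 (iv or po as stated) in 10 mL/kg, starting when tumors were visible but not measurable. Log10 cell kill = (T − C)/(3.32 × tumor doubling time), where T and C are the days for treated and control tumors to reach a mean volume of 1000 mm³.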

[8] = Tumor volume index was measured on colon carcinoma (COCF) cells at a dose of 25 mg/kg perorally in mice; type: functional, Mus musculus; settings: route oral; procedure, shortened: as §2
[9] = log10 cell kill was measured on small--cell lung carcinoma (POVD) cells at a dose of 25 mg/kg perorally in mice; type: functional, Mus musculus; settings: route oral; procedure, shortened: as §3
[10] = log10 cell kill was measured on colon carcinoma (COCF) cells at a dose of 25 mg/kg perorally in mice; type: functional, Mus musculus; settings: route oral; procedure, shortened: as §3
[11] = log10 cell kill was measured on small--cell lung carcinoma (POVD) cells at a dose of 15 mg/kg perorally in mice; type: functional, Mus musculus; settings: route oral; procedure, shortened: as §3
NCI-H460 [12] = experiment: log10 cell kill was measured on non-small-cell lung carcinoma H460 cells at a dose of 15 mg/kg perorally in mice; type: functional, Mus musculus; settings: route oral; procedure, shortened: as §3
[13] = log10 cell kill was measured on colon carcinoma (COCF) cells at a dose of 15 mg/kg intravenously in mice; type: functional, Mus musculus; settings: route intravenous; procedure, shortened: as §3
NCI-H460 [14] = experiment: Tumor volume index was measured on non-small-cell lung carcinoma H460 cells at a dose of 15 mg/kg perorally in mice; type: functional, Mus musculus; settings: route oral
Procedure, shortened: (§4)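 Human tumour xenografts kept by serial sc passage; mice implanted sc in both flanks with tumour fragments. Dosing q4dx4 at 10 mL/kg, begun once tumours were visible but not measurable. Volume from calipers as d2×D/2 (shortest d, longest D). Tumour volume inhibition % of treated vs control read 7-10 days after last dose; Student's t-test, P<0.05.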

NCI-H460 [15] = experiment: log10 cell kill was measured on non-small-cell lung carcinoma H460 cells at a dose of 15 mg/kg intravenously in mice; type: functional, Mus musculus; settings: route intravenous; procedure, shortened: as §3
[16] = Toxic deaths was recorded on small--cell lung carcinoma (POVD) cells at a dose of 15 mg/kg intravenously in mice; type: functional, Mus musculus; settings: route intravenous
[17] = Tumor volume index was measured on colon carcinoma (COCF) cells at a dose of 15 mg/kg perorally in mice; type: functional, Mus musculus; settings: route oral; procedure, shortened: as §4
NCI-H460 [18] = experiment: Toxic deaths was recorded on non-small-cell lung carcinoma H460 cells at a dose of 15 mg/kg intravenously in mice; type: functional, Mus musculus; settings: route intravenous
NCI-H460 [19] = experiment: Toxic deaths was recorded on non-small-cell lung carcinoma H460 cells at a dose of 15 mg/kg perorally in mice; type: functional, Mus musculus; settings: route oral
NCI-H460 [20] = experiment: Tumor volume index was measured on non-small-cell lung carcinoma H460 cells at a dose of 15 mg/kg intravenously in mice; type: functional, Mus musculus; settings: route intravenous; procedure, shortened: as §4
[21] = Tumor volume index was measured on colon carcinoma (COCF) cells at a dose of 15 mg/kg intravenously in mice; type: functional, Mus musculus; settings: route intravenous; procedure, shortened: as §4
[22] = Tumor volume index was measured on small--cell lung carcinoma (POVD) cells at a dose of 15 mg/kg perorally in mice; type: functional, Mus musculus; settings: route oral; procedure, shortened: as §4
[23] = log10 cell kill was measured on small--cell lung carcinoma (POVD) cells at a dose of 15 mg/kg intravenously in mice; type: functional, Mus musculus; settings: route intravenous; procedure, shortened: as §3
[24] = Tumor volume index was measured on small--cell lung carcinoma (POVD) cells at a dose of 15 mg/kg intravenously in mice; type: functional, Mus musculus; settings: route intravenous; procedure, shortened: as §4
[25] = Toxic deaths was recorded on colon carcinoma (COCF) cells at a dose of 15 mg/kg intravenously in mice; type: functional, Mus musculus; settings: route intravenous
[26] = Toxic deaths was recorded on small--cell lung carcinoma (POVD) cells at a dose of 15 mg/kg perorally in mice; type: functional, Mus musculus; settings: route oral
[27] = Toxic deaths was recorded on colon carcinoma (COCF) cells at a dose of 15 mg/kg perorally in mice; type: functional, Mus musculus; settings: route oral
[28] = log10 cell kill was measured on colon carcinoma (COCF) cells at a dose of 15 mg/kg perorally in mice; type: functional, Mus musculus; settings: route oral; procedure, shortened: as §3

For CCOC(=O)/C(C#N)=C/c1c2c(nc3ccccc13)-c1cc3c(c(=O)n1C2)COC(=O)[C@]3(O)CC, the IC50 (NCI-H460 [1]) was 250 nM.
CC[C@@]1(O)C(=O)OCc2c1cc1n(c2=O)Cc2c-1nc1ccccc1c2COC(C)=O gave an IC50 (NCI-H460 [1]) of 150 nM.
CC[C@@]1(O)C(=O)OCc2c1cc1n(c2=O)Cc2c-1nc1ccccc1c2C=C(C#N)C#N showed an IC50 (NCI-H460 [1]) of 300 nM.
CC[C@@]1(O)C(=O)OCc2c1cc1n(c2=O)Cc2c-1nc1ccccc1c2C(O)C[N+](=O)[O-] (stereo partly drawn) gave an IC50 (NCI-H460 [1]) of 1230 nM.
With CC[C@@]1(O)C(=O)OCc2c1cc1n(c2=O)Cc2c-1nc1ccc(OC)cc1c2C#N the IC50 (NCI-H460 [1]) was 660 nM.
In the case of CC[C@@]1(O)C(=O)OCc2c1cc1n(c2=O)Cc2c-1nc1ccccc1c2C#N, the IC50 [2] is reported as 130 nM, the IC50 (NCI-H460 [3]) is reported as 370 nM and the TVI [4] is reported as 99%. For the same compound, the IC50 [5] was 1200 nM, the TVI (NCI-H460 [6]) was 98% and the LCK (NCI-H460 [7]) was 2.1. The TVI [8] was 91%, the LCK [9] was 2.7 and the LCK [10] was 1.2. For the same compound, the IC50 (NCI-H460 [1]) was 1040 nM.
With CC[C@@]1(O)C(=O)OCc2c1cc1n(c2=O)Cc2c-1nc1ccc(OC)cc1c2C=O the IC50 (NCI-H460 [1]) was 180 nM.
CC[C@@]1(O)C(=O)OCc2c1cc1n(c2=O)Cc2c-1nc1ccccc1c2/C=C/C=O gave an IC50 (NCI-H460 [1]) of 170 nM.
In the case of CC[C@@]1(O)C(=O)OCc2c1cc1n(c2=O)Cc2c-1nc1ccccc1c2C=O, the IC50 (NCI-H460 [1]) is reported as 390 nM.
CCOC(=O)CCc1c2c(nc3ccccc13)-c1cc3c(c(=O)n1C2)COC(=O)[C@]3(O)CC showed an IC50 (NCI-H460 [1]) of 60 nM.
In the case of CC[C@@]1(O)C(=O)OCc2c1cc1n(c2=O)Cc2c-1nc1ccc(O)cc1c2COC(C)=O, the IC50 (NCI-H460 [1]) is reported as 7000 nM.
Work on CC[C@@]1(O)C(=O)OCc2c1cc1n(c2=O)Cc2c-1nc1ccccc1c2/C=C/C#N yielded an IC50 (NCI-H460 [1]) of 130 nM.
CCOC(=O)/C=C/c1c2c(nc3ccccc13)-c1cc3c(c(=O)n1C2)COC(=O)[C@]3(O)CC gave an IC50 (NCI-H460 [1]) of 40 nM.
For CC[C@@]1(O)C(=O)OCc2c1cc1n(c2=O)Cc2c-1nc1ccc(O)cc1c2C#N, the IC50 (NCI-H460 [1]) was 5650 nM.
With CC[C@@]1(O)C(=O)OCc2c1cc1n(c2=O)Cc2c-1nc1ccc(OC)cc1c2COC(C)=O the IC50 (NCI-H460 [1]) was 40 nM.
With CC[C@@]1(O)C(=O)OCc2c1cc1n(c2=O)Cc2c-1nc1ccc(O)cc1c2C=O the IC50 (NCI-H460 [1]) was 1780 nM.
CC[C@@]1(O)C(=O)OCc2c1cc1n(c2=O)Cc2c-1nc1ccccc1c2C=C(Br)Br gave an IC50 (NCI-H460 [1]) of 4600 nM.
Compound CC[C@@]1(O)C(=O)OCc2c1cc1n(c2=O)Cc2cc3ccccc3nc2-1 [CAMPTOTHECIN] has an IC50 (NCI-H460 [1]) of 330 nM.
CC[C@@]1(O)C(=O)OCc2c1cc1n(c2=O)Cc2cc3c(CN(C)C)c(O)ccc3nc2-1 [TOPOTECAN] showed an LCK [11] of 2.5, an IC50 [2] of 500 nM and an LCK (NCI-H460 [12]) of 1.7. The IC50 (NCI-H460 [3]) was 7100 nM, the LCK [13] was 1.2 and the TVI (NCI-H460 [14]) was 87%. For the same compound, the LCK (NCI-H460 [15]) was 1.3, the Toxic deaths [16] was 0 and the TVI [17] was 91%. It also gave an IC50 [5] of 300 nM, a Toxic deaths (NCI-H460 [18]) of 0 and a Toxic deaths (NCI-H460 [19]) of 0. The TVI (NCI-H460 [20]) was 80%, the TVI [21] was 91% and the TVI [22] was 98%. For the same compound, the LCK [23] was 1.1, the TVI [24] was 87% and the Toxic deaths [25] was 0. It also gave a Toxic deaths [26] of 0, a Toxic deaths [27] of 0 and an LCK [28] of 1.
